In brackets after ≈: the same amount, converted by molar mass. Activity calls are given as the source filed them. The rule behind the calls is not given here.
system: Staphylococcus aureus; assay: Antibacterial activity against Staphylococcus aureus ATCC 6538 after 24 to 48 hrs by twofold serial dilution method; type: functional; settings: not given
Method in brief: (§1)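 Broth microdilution in Müller–Hinton broth. DMSO stocks at 800 were diluted twofold from 400 down to 6.25. Wells received 10^6 CFU/mL bacterial suspension and were incubated at 36 °C for 24–48 h, with controls. MIC was read per well. Duplicate assays; run only for compounds giving inhibition zones ≥14 mm.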

Compound | MIC
O=C(COC(Cn1nnnc1Cc1ccccc1)c1ccc(Cl)cc1)N/N=C/c1ccc(Cl)cc1 (stereo not drawn) | 100 µg/mL (≈ 196 µM)
CCOC(=O)COC(Cn1nnc(-c2ccccc2)n1)c1ccc(Cl)cc1 (stereo not drawn) | 100 µg/mL (≈ 259 µM)

system: Bacillus subtilis; assay: Antibacterial activity against Bacillus subtilis NRRL B-14819 after 24 to 48 hrs by twofold serial dilution method; type: functional; settings: not given; method in brief: as §1

Compound | MIC
O=C(COC(Cn1nnnc1Cc1ccccc1)c1ccc(Cl)cc1)N/N=C/c1ccc(Cl)cc1 (stereo not drawn) | 100 µg/mL (≈ 196 µM)
CCOC(=O)COC(Cn1nnc(-c2ccccc2)n1)c1ccc(Cl)cc1 (stereo not drawn) | ≥ 200 µg/mL

system: Micrococcus luteus; assay: Antibacterial activity against Micrococcus luteus ATCC 21881 after 24 to 48 hrs by twofold serial dilution method; type: functional; settings: not given; method in brief: as §1

Compound | MIC
O=C(COC(Cn1nnnc1Cc1ccccc1)c1ccc(Cl)cc1)N/N=C/c1ccc(Cl)cc1 (stereo not drawn) | 100 µg/mL (≈ 196 µM)
CCOC(=O)COC(Cn1nnc(-c2ccccc2)n1)c1ccc(Cl)cc1 (stereo not drawn) | ≥ 200 µg/mL

system: Escherichia coli; assay: Antibacterial activity against Escherichia coli ATCC 25922 after 24 to 48 hrs by twofold serial dilution method; type: functional; settings: not given; method in brief: as §1

Compound | MIC
O=C(COC(Cn1nnnc1Cc1ccccc1)c1ccc(Cl)cc1)N/N=C/c1ccc(Cl)cc1 (stereo not drawn) | 100 µg/mL (≈ 196 µM)
CCOC(=O)COC(Cn1nnc(-c2ccccc2)n1)c1ccc(Cl)cc1 (stereo not drawn) | ≥ 200 µg/mL

system: Pseudomonas aeruginosa; assay: Antibacterial activity against Pseudomonas aeruginosa ATCC 27853 after 24 to 48 hrs by twofold serial dilution method; type: functional; settings: not given; method in brief: as §1

Compound | MIC
O=C(COC(Cn1nnnc1Cc1ccccc1)c1ccc(Cl)cc1)N/N=C/c1ccc(Cl)cc1 (stereo not drawn) | ≥ 200 µg/mL
CCOC(=O)COC(Cn1nnc(-c2ccccc2)n1)c1ccc(Cl)cc1 (stereo not drawn) | ≥ 200 µg/mL

system: Klebsiella pneumoniae; assay: Antibacterial activity against Klebsiella pneumoniae isolate after 24 to 48 hrs by twofold serial dilution method; type: functional; settings: not given; method in brief: as §1

Compound | MIC
O=C(COC(Cn1nnnc1Cc1ccccc1)c1ccc(Cl)cc1)N/N=C/c1ccc(Cl)cc1 (stereo not drawn) | ≥ 200 µg/mL
CCOC(=O)COC(Cn1nnc(-c2ccccc2)n1)c1ccc(Cl)cc1 (stereo not drawn) | ≥ 200 µg/mL

system: Candida tropicalis; assay: Antifungal activity against Candida tropicalis isolate after 72 hrs by twofold serial dilution method; type: functional, organism-based; settings: not given

Compound | Activity
O=C(COC(Cn1nnnc1Cc1ccccc1)c1ccc(Cl)cc1)N/N=C/c1ccc(Cl)cc1 (stereo not drawn) | inactive
CCOC(=O)COC(Cn1nnc(-c2ccccc2)n1)c1ccc(Cl)cc1 (stereo not drawn) | inactive

system: Pichia kudriavzevii; assay: Antifungal activity against Candida krusei isolate after 72 hrs by twofold serial dilution method; type: functional, organism-based; settings: not given

Compound | Activity
O=C(COC(Cn1nnnc1Cc1ccccc1)c1ccc(Cl)cc1)N/N=C/c1ccc(Cl)cc1 (stereo not drawn) | inactive
CCOC(=O)COC(Cn1nnc(-c2ccccc2)n1)c1ccc(Cl)cc1 (stereo not drawn) | inactive

system: Aspergillus niger; assay: Antifungal activity against Aspergillus niger isolate after 72 hrs by twofold serial dilution method; type: functional, organism-based; settings: not given

Compound | Activity
O=C(COC(Cn1nnnc1Cc1ccccc1)c1ccc(Cl)cc1)N/N=C/c1ccc(Cl)cc1 (stereo not drawn) | inactive
CCOC(=O)COC(Cn1nnc(-c2ccccc2)n1)c1ccc(Cl)cc1 (stereo not drawn) | inactive

system: Trichophyton rubrum; assay: Antifungal activity against Trichophyton rubrum isolate after 72 hrs by twofold serial dilution method; type: functional, organism-based; settings: not given

Compound | Activity
O=C(COC(Cn1nnnc1Cc1ccccc1)c1ccc(Cl)cc1)N/N=C/c1ccc(Cl)cc1 (stereo not drawn) | inactive
CCOC(=O)COC(Cn1nnc(-c2ccccc2)n1)c1ccc(Cl)cc1 (stereo not drawn) | inactive

system: Mus musculus; assay: Anticonvulsant activity in Wister albino mouse assessed as protection against subcutaneous metrazole-induced seizures at 100 mg/kg, ip administered 30 mins before metrazole challenge measured after 30 mins; type: functional; settings: route intraperitoneal
Method in brief: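 Wistar albino mice, either sex, 25–30 g, 3 months old, in groups of six. Compounds in DMSO were given ip at 30, 100 or 300 mg/kg; vehicle-only controls. After 30 min, metrazole 100 mg/kg in DMSO was injected sc at the posterior midline. Protection meant absence of any clonic spasm lasting ≥5 s; scored as protected/tested.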

Compound | Activity
O=C(COC(Cn1nnnc1Cc1ccccc1)c1ccc(Cl)cc1)N/N=C/c1ccc(Cl)cc1 (stereo not drawn) | 50%

system: Mus musculus; assay: Anticonvulsant activity in Wister albino mouse assessed as protection against maximal electroshock-induced seizures at 100 mg/kg, ip administered 30 mins before metrazole challenge measured after 30 mins; type: functional; settings: route intraperitoneal

Compound | Activity
O=C(COC(Cn1nnnc1Cc1ccccc1)c1ccc(Cl)cc1)N/N=C/c1ccc(Cl)cc1 (stereo not drawn) | 50%

system: Staphylococcus aureus; assay: Antibacterial activity against Staphylococcus aureus ATCC 6538 at 1 mg/mL after 24 hrs by agar diffusion method; type: functional; settings: ATCC 6538, 24 h, read-out: Diameter of inhibition zone
Method in brief: (§2)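 Agar disc diffusion: 5 mm sterile paper discs soaked in 1 mg/mL test solution in DMSO were placed on agar seeded with the organism, in triplicate, with a DMSO-only control. Bacterial plates were incubated at 37 °C for 24 h and fungal plates for 7 days. Read-out was the average inhibition-zone diameter in mm. Fungi were clinical isolates.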

Compound | zone of inhibition at 1000 µg/mL
O=C(COC(Cn1nnnc1Cc1ccccc1)c1ccc(Cl)cc1)N/N=C/c1ccc(Cl)cc1 (stereo not drawn) | ≥ 14 mm
CCOC(=O)COC(Cn1nnc(-c2ccccc2)n1)c1ccc(Cl)cc1 (stereo not drawn) | ≥ 14 mm

system: Bacillus subtilis; assay: Antibacterial activity against Bacillus subtilis NRRL B-14819 at 1 mg/mL after 24 hrs by agar diffusion method; type: functional; settings: read-out: Diameter of inhibition zone; method in brief: as §2

Compound | zone of inhibition at 1000 µg/mL
O=C(COC(Cn1nnnc1Cc1ccccc1)c1ccc(Cl)cc1)N/N=C/c1ccc(Cl)cc1 (stereo not drawn) | ≥ 14 mm
CCOC(=O)COC(Cn1nnc(-c2ccccc2)n1)c1ccc(Cl)cc1 (stereo not drawn) | ≥ 14 mm

system: Micrococcus luteus; assay: Antibacterial activity against Micrococcus luteus ATCC 21881 at 1 mg/mL after 24 hrs by agar diffusion method; type: functional; settings: ATCC 21881, 24 h, read-out: Diameter of inhibition zone; method in brief: as §2

Compound | zone of inhibition at 1000 µg/mL
O=C(COC(Cn1nnnc1Cc1ccccc1)c1ccc(Cl)cc1)N/N=C/c1ccc(Cl)cc1 (stereo not drawn) | ≥ 14 mm
CCOC(=O)COC(Cn1nnc(-c2ccccc2)n1)c1ccc(Cl)cc1 (stereo not drawn) | ≥ 14 mm

system: Escherichia coli; assay: Antibacterial activity against Escherichia coli ATCC 25922 at 1 mg/mL after 24 hrs by agar diffusion method; type: functional; settings: ATCC 25922, 24 h, read-out: Diameter of inhibition zone; method in brief: as §2

Compound | zone of inhibition at 1000 µg/mL
O=C(COC(Cn1nnnc1Cc1ccccc1)c1ccc(Cl)cc1)N/N=C/c1ccc(Cl)cc1 (stereo not drawn) | ≥ 14 mm
CCOC(=O)COC(Cn1nnc(-c2ccccc2)n1)c1ccc(Cl)cc1 (stereo not drawn) | ≥ 14 mm

system: Pseudomonas aeruginosa; assay: Antibacterial activity against Pseudomonas aeruginosa ATCC 27853 at 1 mg/mL after 24 hrs by agar diffusion method; type: functional; settings: ATCC 27853, 24 h, read-out: Diameter of inhibition zone; method in brief: as §2

Compound | zone of inhibition at 1000 µg/mL
O=C(COC(Cn1nnnc1Cc1ccccc1)c1ccc(Cl)cc1)N/N=C/c1ccc(Cl)cc1 (stereo not drawn) | ≥ 14 mm
CCOC(=O)COC(Cn1nnc(-c2ccccc2)n1)c1ccc(Cl)cc1 (stereo not drawn) | ≥ 14 mm

system: Klebsiella pneumoniae; assay: Antibacterial activity against Klebsiella pneumoniae isolate at 1 mg/mL after 24 hrs by agar diffusion method; type: functional; settings: read-out: Diameter of inhibition zone; method in brief: as §2

Compound | zone of inhibition at 1000 µg/mL
O=C(COC(Cn1nnnc1Cc1ccccc1)c1ccc(Cl)cc1)N/N=C/c1ccc(Cl)cc1 (stereo not drawn) | ≥ 14 mm
CCOC(=O)COC(Cn1nnc(-c2ccccc2)n1)c1ccc(Cl)cc1 (stereo not drawn) | ≥ 14 mm

system: Candida albicans; assay: Antifungal activity against Candida albicans isolate at 1 mg/mL after 7 days by twofold serial dilution method; type: functional; settings: 168 h, read-out: Diameter of inhibition zone

Compound | zone of inhibition at 1000 µg/mL
O=C(COC(Cn1nnnc1Cc1ccccc1)c1ccc(Cl)cc1)N/N=C/c1ccc(Cl)cc1 (stereo not drawn) | ≥ 14 mm
CCOC(=O)COC(Cn1nnc(-c2ccccc2)n1)c1ccc(Cl)cc1 (stereo not drawn) | ≥ 14 mm

system: Aspergillus fumigatus; assay: Antifungal activity against Aspergillus fumigatus isolate at 1 mg/mL after 7 days by agar diffusion method; type: functional; settings: 168 h, read-out: Diameter of inhibition zone; method in brief: as §2

Compound | zone of inhibition at 1000 µg/mL
O=C(COC(Cn1nnnc1Cc1ccccc1)c1ccc(Cl)cc1)N/N=C/c1ccc(Cl)cc1 (stereo not drawn) | ≥ 14 mm
CCOC(=O)COC(Cn1nnc(-c2ccccc2)n1)c1ccc(Cl)cc1 (stereo not drawn) | ≥ 14 mm
